Calls of active or inactive are those of the source.
Columns and labels:
Cannabinoid receptor 1 = Cannabinoid receptor 1 (Homo sapiens, UniProt P21554); experiment: Displacement of [3H]CP-55940 from human CB1 receptor
Method in brief: (§1)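 Membranes with cloned human CB1 or CB2 receptors; test ligand displaces [3H]CP-55940; Ki values are geometric means of at least three separate determinations.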

Cannabinoid receptor 2 [1] = target: T1, Cannabinoid receptor 2 (Homo sapiens, UniProt P34972); experiment: Displacement of [3H]CP-55940 from human CB2 receptor; method in brief: as §1
Target sequence in this assay (P34972 whole entry): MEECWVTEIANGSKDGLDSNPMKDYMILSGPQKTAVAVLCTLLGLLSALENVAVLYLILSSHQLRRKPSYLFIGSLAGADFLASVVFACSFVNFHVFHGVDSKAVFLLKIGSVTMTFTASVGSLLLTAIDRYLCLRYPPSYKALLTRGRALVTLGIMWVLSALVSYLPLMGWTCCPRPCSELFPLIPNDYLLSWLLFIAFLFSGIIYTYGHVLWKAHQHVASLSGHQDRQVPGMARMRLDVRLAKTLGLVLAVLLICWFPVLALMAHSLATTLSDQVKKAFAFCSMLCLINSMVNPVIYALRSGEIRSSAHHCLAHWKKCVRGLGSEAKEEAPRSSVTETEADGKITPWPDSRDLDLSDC

Cannabinoid receptor 2 [2] = target: T2, Cannabinoid receptor 2 (Rattus norvegicus, UniProt Q9QZN9); experiment: Agonist activity at rat brain CB2 receptor by GTPgammaS binding assay; format: functional
T2 sequence (Q9QZN9 whole entry): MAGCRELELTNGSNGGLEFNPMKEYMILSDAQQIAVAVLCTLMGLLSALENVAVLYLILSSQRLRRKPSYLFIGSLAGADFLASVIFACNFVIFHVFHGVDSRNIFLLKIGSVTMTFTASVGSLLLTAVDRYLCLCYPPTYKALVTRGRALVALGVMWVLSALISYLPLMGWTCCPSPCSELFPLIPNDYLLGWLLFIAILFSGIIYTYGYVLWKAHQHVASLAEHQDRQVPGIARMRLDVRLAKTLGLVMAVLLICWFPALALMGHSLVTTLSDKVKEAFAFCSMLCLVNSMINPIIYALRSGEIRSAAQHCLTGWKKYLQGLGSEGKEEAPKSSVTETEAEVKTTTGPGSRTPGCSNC

Homo sapiens = species on record: Homo sapiens; experiment: Selectivity, ratio of Ki for human CB1 to Ki for human CB2
Method in brief: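 Ki at each receptor came from displacement of [³H]CP-55940 binding in membranes containing cloned human CB₁ or CB₂ receptor. Ki values are geometric means of at least three separate determinations. Selectivity is Ki CB₁ divided by Ki CB₂.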

Cannabinoid receptor 2 [3] = target: T1, Cannabinoid receptor 2; experiment: Inhibition of [3H]CP-55940 binding to human CB2 receptor at 10 uM
Target sequence in this assay (P34972 whole entry, looked up): as the sequence (P34972 whole entry) above

Liver microsomes [4] = experiment: Metabolic stability in rat liver microsomes; format: ADME, Microsome
Method in brief: (§2)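 Parent compound incubated with rat (RLM) or human (HLM) liver microsomes for 30 min; result given as % parent remaining.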

Liver microsomes [5] = experiment: Metabolic stability in human liver microsomes; format: ADME, Microsome; method in brief: as §2
[6] = Clearance in Sprague-Dawley rat at 1 mg/kg, iv; format: ADME, organism-based; design: dose 1 mg/kg, route intravenous; conditions: in vivo
[7] = Volume of distribution at steady state in Sprague-Dawley rat at 1 mg/kg, iv; format: ADME, organism-based; design: dose 1 mg/kg, route intravenous; conditions: in vivo, read-out: Vdss
[8] = Half life in Sprague-Dawley rat at 1 mg/kg, iv; format: ADME, organism-based; design: dose 1 mg/kg, route intravenous; conditions: in vivo
[9] = AUC (0 to infinity) in Sprague-Dawley rat at 1 mg/kg, iv; format: ADME, organism-based; design: time infinity, dose 1 mg/kg, route intravenous; conditions: plasma
[10] = AUC (0 to infinity) in Sprague-Dawley rat at 100 mg/kg, po; format: ADME, organism-based; design: time infinity, dose 100 mg/kg, route oral; conditions: plasma
[11] = Tmax in Sprague-Dawley rat at 100 mg/kg, po; format: ADME, organism-based; design: dose 100 mg/kg, route oral; conditions: in vivo
Method in brief: (§3)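 Male Sprague-Dawley rats dosed 100 mg/kg po. Cmax and oral F are mean ± SD of three animals; F is referenced to a 1.0 mg/kg iv dose; Tmax is given as median and range.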

[12] = Cmax in Sprague-Dawley rat at 100 mg/kg, po; format: ADME, organism-based; design: dose 100 mg/kg, route oral; conditions: in vivo; method in brief: as §3
[13] = Oral bioavailability in Sprague-Dawley rat at 100 mg/kg; format: ADME, organism-based; conditions: in vivo; method in brief: as §3
Rattus norvegicus = experiment: Antiallodynic effect against rat hind paw insition model assessed as paw withdrawal at 30 mg/kg, ip; format: functional, organism-based; design: dose 30 mg/kg
Method in brief: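 Rat hindpaw incision surgery model with vehicle and morphine treatment groups. Mechanical paw withdrawal threshold of the left hindpaw was followed over time. Data are mean ± SEM; one-way ANOVA with post-hoc protected t-test versus the vehicle-treated surgery group.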

Chain of Cannabinoid receptor 1 (P21554 whole entry): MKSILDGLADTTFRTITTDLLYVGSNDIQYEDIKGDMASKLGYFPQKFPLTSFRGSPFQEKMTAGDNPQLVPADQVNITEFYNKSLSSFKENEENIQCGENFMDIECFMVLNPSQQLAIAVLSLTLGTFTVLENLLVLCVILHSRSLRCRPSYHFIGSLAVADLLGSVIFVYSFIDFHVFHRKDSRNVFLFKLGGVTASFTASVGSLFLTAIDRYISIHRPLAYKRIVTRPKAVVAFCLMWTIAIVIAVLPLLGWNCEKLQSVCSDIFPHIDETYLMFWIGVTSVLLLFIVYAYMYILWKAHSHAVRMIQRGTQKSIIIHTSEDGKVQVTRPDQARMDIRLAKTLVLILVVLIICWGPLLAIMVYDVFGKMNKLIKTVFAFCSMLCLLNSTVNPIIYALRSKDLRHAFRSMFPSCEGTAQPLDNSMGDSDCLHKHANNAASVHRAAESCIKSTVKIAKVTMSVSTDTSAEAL

Row | SMILES | Ki (Cannabinoid receptor 1) | Ki (Cannabinoid receptor 2 [1]) | EC50 (Cannabinoid receptor 2 [2]) | Ratio Ki (Homo sapiens) | Stability (Liver microsomes [4]) | Stability (Liver microsomes [5]) | also measured
1 | CCC(C)(C)C(=O)Nc1cc(C)c(C)c(S(=O)(=O)NC2CCCC2)c1 | 3400 nM | 94 nM | 98 nM | 36 |  |  | 
2 | CCC(C)(C)C(=O)Nc1cc(S(=O)(=O)N2CCOCC2)c(C)cc1C |  | 760 nM |  |  |  |  | 
3 | CCC(C)(C)C(=O)Nc1cc(C)c(C)c(S(=O)(=O)N2CCC[C@@H]2CO)c1 |  | 43 nM | 98 nM |  |  |  | inhibition (Cannabinoid receptor 2 [3]): 8.3%
4 | CCC(C)(C)C(=O)Nc1cc(S(=O)(=O)N2CCOCC2)cc(C)c1C |  |  |  |  |  |  | inhibition (Cannabinoid receptor 2 [3]): 15%
5 | CCCC(C)(C)C(=O)Nc1cc(C)c(C)c(S(=O)(=O)N2CCOCC2)c1 | 830 nM | 9.7 nM | 21 nM | 86 | 9% | 1% | 
6 | CCC(C)(C)C(=O)Nc1cc(C)c(C)c(S(=O)(=O)NCC2CC2)c1 | 3800 nM | 66 nM | 135 nM | 57 |  |  | 
7 | CCC(C)(C)C(=O)Nc1cc(C)c(C)c(S(=O)(=O)N2CCS(=O)(=O)CC2)c1 |  | 8.4 nM | 20 nM |  | 10% | 1% | inhibition (Cannabinoid receptor 2 [3]): 18%
8 | Cc1ccc(NC(=O)C2C(C)(C)C2(C)C)cc1S(=O)(=O)N1CCOCC1 |  |  | 11 nM | 150 | 2% | 1% | 
9 | CCC(C)(C)C(=O)Nc1cc2c(c(S(=O)(=O)N3CCOCC3)c1)CCCC2 | 1400 nM | 14 nM | 1400 nM | 100 | 2% | 1% | 
10 | CCC(C)(C)C(=O)Nc1ccc(C)c(S(=O)(=O)N2CCOCC2)c1 |  | 290 nM |  |  |  |  | 
11 | CCCCC(C)(C)C(=O)Nc1cc(C)c(C)c(S(=O)(=O)N2CCOCC2)c1 | 140 nM | 1.1 nM | 82 nM | 130 | 0% | 0% | 
12 | CCC(C)(C)C(=O)Nc1cc(C)c(C)c(S(=O)(=O)N2CCCCC2)c1 | 650 nM | 2.7 nM | 13 nM | 240 | 0% | 0% | 
13 | Cc1cc(NC(=O)C2C(C)(C)C2(C)C)cc(S(=O)(=O)N2CCOCC2)c1C | 1100 nM | 16 nM | 66 nM | 69 | 31% | 17% | 
14 | Cc1cc(NC(=O)C(C)(C(F)(F)F)C(F)(F)F)cc(S(=O)(=O)N2CCOCC2)c1C | 780 nM | 6.6 nM | 11 nM | 120 | 22% | 11% | 
15 | CCC(C)(C)C(=O)Nc1cc2c(c(S(=O)(=O)N3CCOCC3)c1)CCC2 | 1700 nM | 12 nM | 1700 nM | 140 | 9% | 10% | 
16 | CCC(C)(C)C(=O)Nc1cc(C)c(C)c(S(=O)(=O)N2CCOCC2)c1 | 2500 nM | 17 nM | 38 nM | 150 | 28% | 17% | clearance [6]: 70 mL/min/kg; Vd [7]: 2.5 L/kg; half-life [8]: 0.7 h; AUC(0-inf) [9]: 237 ng·h/mL; AUC(0-inf) [10]: 4800 ng·h/mL; Tmax [11]: 6 h; Cmax [12]: 1220 ng/mL; bioavailability [13]: 22%; Activity (Rattus norvegicus): Active
17 | COCCC(C)(C)C(=O)Nc1cc(C)c(C)c(S(=O)(=O)N2CCOCC2)c1 |  | 110 nM |  |  |  |  | 
18 | Cc1cc(NC(=O)C(C)(C)C)cc(S(=O)(=O)N2CCOCC2)c1C | 3100 nM | 40 nM | 90 nM | 78 | 37% | 52% | 
19 | CCC(C)(C)C(=O)Nc1cc(C)c(C)c(S(=O)(=O)N2CC[C@H](O)C2)c1 |  | 90 nM | 73 nM |  |  |  | inhibition (Cannabinoid receptor 2 [3]): 6.3%
20 | Cc1cc(NC(=O)C(C)(C)O)cc(S(=O)(=O)N2CCOCC2)c1C |  | 2080 nM |  |  |  |  | 
21 | Cc1cc(NC(=O)C(C)(C)c2ccccc2)cc(S(=O)(=O)N2CCOCC2)c1C |  | 120 nM |  |  |  |  | 
22 | CCC(C)(C)C(=O)Nc1cc(C)c(C)c(S(=O)(=O)N2CCCCCC2)c1 | 1800 nM | 9 nM | 22 nM | 200 | 0% | 0% | 
23 | CCC(C)(C)C(=O)Nc1cc(C)c(C)c(S(=O)(=O)N2CCSC2)c1 | 2100 nM | 6.9 nM | 12 nM | 300 | 0% | 0% | 
24 | CCC(C)(C)C(=O)Nc1cc(S(=O)(=O)N2CCOCC2)c(C)c(C)c1C |  | 410 nM |  |  |  |  | 
